We go through 21 molecules from ChEMBL document CHEMBL1140331, “Iterative approach to the discovery of novel degarelix analogues: substitutions at positions 3, 7, and 8. Part II” (J Med Chem, 2005).

*1 amine or outer side, *2 acyl side, *3 side chain or, on linkers, in order; H or OH if unused. Where a SMILES comes first, the peptide text is derived from it. [ ]: non-standard residue; d: D form. The star is where a group is joined. Phe(4-NH(5-NH2triazol-3-yl)) = Nc1nc(Nc2ccc(C[C@H](N)C(=O)O)cc2)n[nH]1; X1 = Nc1nc(Nc2ccc(C[C@@H](N[*:1])C(=O)[*:2])cc2)n[nH]1; dPhe(4-NHCONH2) = NC(=O)Nc1ccc(C[C@@H](N)C(=O)O)cc1; Dihydroorotyl(S) = O=C1C[C@@H](C(=O)*)NC(=O)N1; dPhe(4-Cl) = N[C@H](Cc1ccc(Cl)cc1)C(=O)O; Phe(4-NH2) = Nc1ccc(C[C@H](N)C(=O)O)cc1; d2Nal = N[C@H](Cc1ccc2ccccc2c1)C(=O)O; Lys(iPr) = CC(C)NCCCC[C@H](N)C(=O)O; d3Pal = N[C@H](Cc1cccnc1)C(=O)O

The target in one assay is T1, Gonadotropin-releasing hormone receptor (Homo sapiens, UniProt P30968).
T1 sequence (P30968 whole entry): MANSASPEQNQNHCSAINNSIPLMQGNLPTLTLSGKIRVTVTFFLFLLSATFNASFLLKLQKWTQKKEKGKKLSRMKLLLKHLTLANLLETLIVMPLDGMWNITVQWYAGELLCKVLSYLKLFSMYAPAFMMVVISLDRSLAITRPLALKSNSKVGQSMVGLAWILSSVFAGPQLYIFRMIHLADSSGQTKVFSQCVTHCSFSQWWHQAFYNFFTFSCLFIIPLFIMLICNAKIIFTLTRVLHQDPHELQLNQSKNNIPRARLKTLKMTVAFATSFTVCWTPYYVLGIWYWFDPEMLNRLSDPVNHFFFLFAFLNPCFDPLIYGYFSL
Description: Antagonism of GnRH response in HEK293 cells expressing human GnRH receptor. It is filed as functional, cell-based.
Details: not given
An outline of the steps: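 HEK293 cells stably carrying cloned human GnRH receptor and luciferase reporter under LH α-subunit promoter; cultured in phenol red-free DMEM, 10% FBS, G418 0.4 mg/mL; plated 5×10^4 cells/well, overnight 37 °C. Compound (11 half-log concentrations, duplicate, 1% DMSO) preincubated 10 min, then GnRH 1 nM final, ≥5 h; luminescence read; % of control cps (blank-subtracted) gives IC50.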
For orientation: IC50 means the point on the concentration scale where inhibition reaches its midpoint. With `CC(=O)N[C@H](Cc1ccc2ccccc2c1)C(=O)N[C@H](Cc1ccc(Cl)cc1)C(=O)N[C@H](Cc1cccnc1)C(=O)N[C@@H](CO)C(=O)N[C@@H](Cc1ccc(NC(=O)[C@@H]2CC(=O)NC(=O)N2)cc1)C(=O)N[C@H](Cc1ccc(NC(N)=O)cc1)C(=O)N[C@@H](CS)C(=O)N[C@@H](CCCCNC(C)C)C(=O)N1CCC[C@H]1C(=O)N[C@H](C)C(N)=O`, the midpoint of inhibition, the IC50, lay at 178 nM.
On the same count and under the same terms, with `CC(=O)N[C@H](Cc1ccc2ccccc2c1)C(=O)N[C@H](Cc1ccc(Cl)cc1)C(=O)N[C@H](Cc1cccnc1)C(=O)N[C@@H](CO)C(=O)N[C@@H](Cc1ccc(NC(=O)[C@@H]2CC(=O)NC(=O)N2)cc1)C(=O)N[C@H](Cc1ccc(NC(N)=O)cc1)C(=O)N[C@@H](CC(=O)N(C)C)C(=O)N[C@@H](CCCCNC(C)C)C(=O)N1CCC[C@H]1C(=O)N[C@H](C)C(N)=O` the figure was 48.9 nM.
The molecule `CC(=O)N[C@H](Cc1ccc2ccccc2c1)C(=O)N[C@H](Cc1ccc(Cl)cc1)C(=O)N[C@H](CNCc1ccccn1)C(=O)N[C@@H](CO)C(=O)N[C@@H](Cc1ccc(NC(=O)[C@@H]2CC(=O)NC(=O)N2)cc1)C(=O)N[C@H](Cc1ccc(NC(N)=O)cc1)C(=O)N[C@@H](CC(C)C)C(=O)N[C@@H](CCCCNC(C)C)C(=O)N1CCC[C@H]1C(=O)N[C@H](C)C(N)=O` returned a concentration for half-maximal inhibition (IC50) of 2.71 nM.
`CC(=O)N[C@H](Cc1ccc2ccccc2c1)C(=O)N[C@H](Cc1ccc(Cl)cc1)C(=O)N[C@H](Cc1cccnc1)C(=O)N[C@@H](CO)C(=O)N[C@@H](Cc1ccc(NC(=O)[C@@H]2CC(=O)NC(=O)N2)cc1)C(=O)N[C@H](Cc1ccc(NC(N)=O)cc1)C(=O)N[C@@H](CC(C)C)C(=O)N[C@@H](CCCNC(C)C)C(=O)N1CCC[C@H]1C(=O)N[C@H](C)C(N)=O`: 1.72 nM corresponded to half-maximal inhibition (IC50).
`CC(=O)N[C@H](Cc1ccc2ccccc2c1)C(=O)N[C@H](Cc1ccc(Cl)cc1)C(=O)N[C@H](Cc1cccnc1)C(=O)N[C@@H](CO)C(=O)N[C@@H](Cc1ccc(NC(=O)[C@@H]2CC(=O)NC(=O)N2)cc1)C(=O)N[C@H](Cc1ccc(NC(N)=O)cc1)C(=O)N[C@@H](Cc1c[nH]cn1)C(=O)N[C@@H](CCCCNC(C)C)C(=O)N1CCC[C@H]1C(=O)N[C@H](C)C(N)=O`: half-maximal inhibition (IC50) required 10.6 nM.
Still for that read-out and setting: under `CNC(=O)C[C@H](NC(=O)[C@@H](Cc1ccc(NC(N)=O)cc1)NC(=O)[C@H](Cc1ccc(NC(=O)[C@@H]2CC(=O)NC(=O)N2)cc1)NC(=O)[C@H](CO)NC(=O)[C@@H](Cc1cccnc1)NC(=O)[C@@H](Cc1ccc(Cl)cc1)NC(=O)[C@@H](Cc1ccc2ccccc2c1)NC(C)=O)C(=O)N[C@@H](CCCCNC(C)C)C(=O)N1CCC[C@H]1C(=O)N[C@H](C)C(N)=O` stands 25.8 nM.
The same measure, in the same setting: with `CC(=O)N[C@H](Cc1ccc2ccccc2c1)C(=O)N[C@H](Cc1ccc(Cl)cc1)C(=O)N[C@H](Cc1cccnc1)C(=O)N[C@@H](CO)C(=O)N[C@@H](Cc1ccc(NC(=O)[C@@H]2CC(=O)NC(=O)N2)cc1)C(=O)N[C@H](Cc1ccc(NC(N)=O)cc1)C(=O)N[C@@H](Cc1ccc(O)cc1)C(=O)N[C@@H](CCCCNC(C)C)C(=O)N1CCC[C@H]1C(=O)N[C@H](C)C(N)=O` the figure was 2.85 nM; with `CC(=O)N[C@H](Cc1ccc2ccccc2c1)C(=O)N[C@H](Cc1ccc(Cl)cc1)C(=O)N[C@H](Cc1cccnc1)C(=O)N[C@@H](CO)C(=O)N[C@@H](Cc1ccc(NC(=O)[C@@H]2CC(=O)NC(=O)N2)cc1)C(=O)N[C@H](Cc1ccc(NC(N)=O)cc1)C(=O)N[C@@H](CC(C)C)C(=O)N[C@@H](CCCCNC1CCCCC1)C(=O)N1CCC[C@H]1C(=O)N[C@H](C)C(N)=O`, 1.5 nM.
Still for that read-out and setting: under `CC(=O)N[C@H](Cc1ccc2ccccc2c1)C(=O)N[C@H](Cc1ccc(Cl)cc1)C(=O)N[C@H](Cc1cccnc1)C(=O)N[C@@H](CO)C(=O)N[C@@H](Cc1ccc(NC(=O)[C@@H]2CC(=O)NC(=O)N2)cc1)C(=O)N(C)[C@H](Cc1ccc(NC(N)=O)cc1)C(=O)N[C@@H](CC(C)C)C(=O)N[C@@H](CCCCNC(C)C)C(=O)N1CCC[C@H]1C(=O)N[C@H](C)C(N)=O` stands 1.85 nM.
For `CC(=O)N[C@H](Cc1ccc2ccccc2c1)C(=O)N[C@H](Cc1ccc(Cl)cc1)C(=O)N[C@H](Cc1cccnc1)C(=O)N[C@@H](CO)C(=O)N[C@@H](Cc1ccc(NC(=O)[C@@H]2CC(=O)NC(=O)N2)cc1)C(=O)N[C@H](Cc1ccc(NC(N)=O)cc1)C(=O)N[C@@H](CC(C)C)C(=O)N[C@@H](CCCCNC(C)C)C(=O)N1CCC[C@H]1C(=O)N[C@H](C)C(N)=O` [DEGARELIX] (Ac-[d2Nal][dPhe(4-Cl)][d3Pal]S[Phe(4-NH2)](Dihydroorotyl(S))[dPhe(4-NHCONH2)]L[Lys(iPr)]P[dA]-NH2), the IC50 turned out to be 1.64 nM. This IC50 and that of the molecule before are within 1.5-fold of each other.
`CC(=O)N[C@H](Cc1ccc2ccccc2c1)C(=O)N[C@H](Cc1ccc(Cl)cc1)C(=O)N[C@H](Cc1cccnc1)C(=O)N[C@@H](CO)C(=O)N[C@@H](Cc1ccc(NC(=O)[C@@H]2CC(=O)NC(=O)N2)cc1)C(=O)N[C@H](Cc1ccc(NC(N)=O)cc1)C(=O)N[C@@H](CC(C)C)C(=O)N(C)[C@@H](CCCCNC(C)C)C(=O)N1CCC[C@H]1C(=O)N[C@H](C)C(N)=O` displayed a 50% inhibitory concentration (IC50) of 52.2 nM.
On to `C#CC[C@H](NC(=O)[C@@H](Cc1ccc(NC(N)=O)cc1)NC(=O)[C@H](Cc1ccc(NC(=O)[C@@H]2CC(=O)NC(=O)N2)cc1)NC(=O)[C@H](CO)NC(=O)[C@@H](Cc1cccnc1)NC(=O)[C@@H](Cc1ccc(Cl)cc1)NC(=O)[C@@H](Cc1ccc2ccccc2c1)NC(C)=O)C(=O)N[C@@H](CCCCNC(C)C)C(=O)N1CCC[C@H]1C(=O)N[C@H](C)C(N)=O`, for which the IC50 was 2.11 nM.
On to `CC(=O)N[C@H](Cc1ccc2ccccc2c1)C(=O)N[C@H](Cc1ccc(Cl)cc1)C(=O)N[C@H](Cc1cccnc1)C(=O)N[C@@H](CO)C(=O)N[C@@H](Cc1ccc(NC(=O)[C@@H]2CC(=O)NC(=O)N2)cc1)C(=O)N[C@H](Cc1ccc(NC(N)=O)cc1)C(=O)N(C)[C@@H](CC(C)C)C(=O)N[C@@H](CCCCNC(C)C)C(=O)N1CCC[C@H]1C(=O)N[C@H](C)C(N)=O`, for which the half-inhibitory concentration (IC50) is 1.47 nM.
The same measure, in the same setting: under `CC(=O)N[C@H](Cc1ccc2ccccc2c1)C(=O)N[C@H](Cc1ccc(Cl)cc1)C(=O)N[C@H](Cc1cccnc1)C(=O)N[C@@H](CO)C(=O)N[C@@H](Cc1ccc(NC(=O)[C@@H]2CC(=O)NC(=O)N2)cc1)C(=O)N[C@H](Cc1ccc(NC(N)=O)cc1)C(=O)N[C@@H](CC(C)C)C(=O)N[C@@H](CCCNC(=O)CNC(C)C)C(=O)N1CCC[C@H]1C(=O)N[C@H](C)C(N)=O` stands 1.38 nM; under `CC(=O)N[C@H](Cc1ccc2ccccc2c1)C(=O)N[C@H](Cc1ccc(Cl)cc1)C(=O)N[C@H](Cc1cccnc1)C(=O)N[C@@H](CO)C(=O)N[C@@H](Cc1ccc(Nc2n[nH]c(N)n2)cc1)C(=O)N[C@H](Cc1ccc(Nc2n[nH]c(N)n2)cc1)C(=O)N[C@@H](CC(C)C)C(=O)N[C@@H](CCCCNC(C)C)C(=O)N1CCC[C@H]1C(=O)N[C@H](C)C(N)=O` [PRAZARELIX ACETATE] (Ac-[d2Nal][dPhe(4-Cl)][d3Pal]S[Phe(4-NH(5-NH2triazol-3-yl))][X1]L[Lys(iPr)]P[dA]-NH2), 1.4 nM; under `CC(=O)N[C@H](Cc1ccc2ccccc2c1)C(=O)N[C@H](Cc1ccc(Cl)cc1)C(=O)N[C@H](Cc1cccnc1)C(=O)N[C@@H](CO)C(=O)N[C@@H](Cc1ccc(NC(=O)[C@@H]2CC(=O)NC(=O)N2)cc1)C(=O)N[C@H](Cc1ccc(NC(N)=O)cc1)C(=O)N[C@@H](CC(C)C)C(=O)N[C@@H](CNC(=O)CCNC(C)C)C(=O)N1CCC[C@H]1C(=O)N[C@H](C)C(N)=O`, 1.98 nM.

Still in this assay, the particulars now being: hek293.
Molecule `CC(=O)N[C@H](Cc1ccc2ccccc2c1)C(=O)N[C@H](Cc1ccc(Cl)cc1)C(=O)N[C@@H](Cc1cccnc1)C(=O)N[C@@H](CO)C(=O)N[C@@H](Cc1ccc(NC(=O)[C@@H]2CC(=O)NC(=O)N2)cc1)C(=O)N[C@@H](Cc1ccc(NC(N)=O)cc1)C(=O)N[C@@H](CC(C)C)C(=O)N[C@@H](CCCNC(=O)[C@H]1CC(=O)NC(=O)N1)C(=O)N1CCC[C@H]1C(=O)N[C@H](C)C(N)=O` showed a 50% inhibitory concentration (IC50) of 1.77 nM.
In the case of `CC(=O)N[C@H](Cc1ccc2ccccc2c1)C(=O)N[C@H](Cc1ccc(Cl)cc1)C(=O)N[C@@H](Cc1cccnc1)C(=O)N[C@@H](CO)C(=O)N[C@@H](Cc1ccc(NC(=O)[C@@H]2CC(=O)NC(=O)N2)cc1)C(=O)N[C@@H](Cc1ccc(NC(N)=O)cc1)C(=O)N[C@@H](CC(C)C)C(=O)N[C@@H](CCNC(C(=O)O)C1CCCCC1)C(=O)N1CCC[C@H]1C(=O)N[C@H](C)C(N)=O` (stereo partly specified), the IC50 stood at 1.77 nM.
In the case of `CC(=O)N[C@H](Cc1ccc2ccccc2c1)C(=O)N[C@H](Cc1ccc(Cl)cc1)C(=O)N[C@H](CCNCc1ccccn1)C(=O)N[C@@H](CO)C(=O)N[C@@H](Cc1ccc(NC(=O)[C@@H]2CC(=O)NC(=O)N2)cc1)C(=O)N[C@H](Cc1ccc(NC(N)=O)cc1)C(=O)N[C@@H](CC(C)C)C(=O)N[C@@H](CCCCNC(C)C)C(=O)N1CCC[C@H]1C(=O)N[C@H](C)C(N)=O`, the concentration for half-maximal inhibition (IC50) turned out to be 3.79 nM.
Still for that read-out and setting: under `CC(=O)N[C@H](Cc1ccc2ccccc2c1)C(=O)N[C@H](Cc1ccc(Cl)cc1)C(=O)N[C@H](Cc1cccnc1)C(=O)N[C@@H](CO)C(=O)N[C@@H](Cc1ccc(NC(=O)[C@@H]2CC(=O)NC(=O)N2)cc1)C(=O)N[C@H](Cc1ccc(NC(N)=O)cc1)C(=O)N[C@@H](CC(C)C)C(=O)N[C@@H](CN[C@H](C(=O)O)C1CCCCC1)C(=O)N1CCC[C@H]1C(=O)N[C@H](C)C(N)=O` stands 2.01 nM.
Same read-out and setting: under `CC(=O)N[C@H](Cc1ccc2ccccc2c1)C(=O)N[C@H](Cc1ccc(Cl)cc1)C(=O)N[C@H](CN(Cc1ccccn1)Cc1ccccn1)C(=O)N[C@@H](CO)C(=O)N[C@@H](Cc1ccc(NC(=O)[C@@H]2CC(=O)NC(=O)N2)cc1)C(=O)N[C@H](Cc1ccc(NC(N)=O)cc1)C(=O)N[C@@H](CC(C)C)C(=O)N[C@@H](CCCCNC(C)C)C(=O)N1CCC[C@H]1C(=O)N[C@H](C)C(N)=O` stands 5.31 nM.
